Hsp70 act: Hsp70 transcriptional activation, primary screen; HeLa Hsp70 promoter luciferase reporter, luminescence; scaled: vehicle 0, proteasome-inhibitor control 100%; AID 1203; actives 0.04% (n = 200,000); activation, % at 10 µM;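 active = activation above the mean across all tested compounds plus 3 SD, cutoff set per campaign, cut at about 5.5% in these data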;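 note: 100% = MG132 at 30 µM as the positive control and 0% = DMSO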
HSF1 inh: HSF1 inhibition | actives 0.77% (n = 300,000) | AID 2098 | activity change, negative = inhibition, % at 7.5 µM (by protocol) | NIH3T3-HGL HSE-luciferase, MG132-induced, luminescence 8 h; stronger effect = lower value;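 active = more than half of replicate wells show activity change below -50%, luminescence cut by over half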;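 note: luciferase reports HSF-1 transcriptional activity via heat shock element; 0% = median of DMSO wells and -100% = zero luminescence signal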
HSF1 activator: increases HSF-1 driven luciferase reporter signal | NIH3T3-HGL HSF-1 luciferase reporter, MG132, 8 h; 100% = twice DMSO control signal | activation, % at 9 µM | actives 1.7% (n = 300,000);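 active = mean replicate activation of at least 50% with a set share of replicates each reaching 50%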;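 note: 0% = median of the neutral control wells and 100% = twice that signal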
Mdm2 ligase inh: inhibitors of human Mdm2 E3 ubiquitin ligase; signal enhancement, % at 5 µM; Q00987; actives 0.11% (n = 210,000); cell-based MDM2 ubiquitination luciferase reporter, 2 h; 0 = plate control, 100 = twice control, blank-subtracted;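 active = signal enhancement of 30% or more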;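 note: luminescence tracks abundance of the self-degrading MDM2-luciferase fusion protein; higher signal means inhibition of MDM2 E3 ligase activity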
Target sequence (Q00987 whole entry, looked up, the tested form may be a part): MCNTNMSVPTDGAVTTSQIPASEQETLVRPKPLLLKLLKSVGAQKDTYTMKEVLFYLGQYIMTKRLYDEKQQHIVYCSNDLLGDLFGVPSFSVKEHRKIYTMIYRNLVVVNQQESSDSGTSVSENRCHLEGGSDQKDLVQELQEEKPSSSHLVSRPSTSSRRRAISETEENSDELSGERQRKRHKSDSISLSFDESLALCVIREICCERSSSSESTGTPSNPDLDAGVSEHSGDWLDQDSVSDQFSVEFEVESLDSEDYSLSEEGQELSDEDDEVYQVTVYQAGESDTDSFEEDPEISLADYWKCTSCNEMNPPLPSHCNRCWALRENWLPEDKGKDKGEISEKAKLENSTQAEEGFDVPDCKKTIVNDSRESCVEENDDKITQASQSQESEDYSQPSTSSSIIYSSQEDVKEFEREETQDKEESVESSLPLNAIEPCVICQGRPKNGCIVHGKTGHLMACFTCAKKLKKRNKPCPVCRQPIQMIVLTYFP
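Assay system: stable mammalian line carrying autodegrading MDM2–luciferase fusion reporter; Input: 2000 cells in each well; Compound dosing: single-point 5 µM; Schedule: 2 h compound exposure at 37 °C; Signal: SteadyLite luciferase luminescence after 15 min room-temperature reagent incubation; Evaluation: % luminescence enhancement versus blank-corrected plate control mean; Benchmarks: plate controls and plate blanks.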
HSV replic up: increases HSV replication in cells. HSV replication augmentation in cells, fold increase. maximum fold increase. actives 0.005% (n = 220,000). AID 1956; in the data active = maximum fold increase above about 1.5; tested in PC3 cells
Rad51 HR inh: blocks human Rad51 in homologous recombination. Q06609. hRad51 DNA strand exchange, fluorescence dequenching. inhibition, % at 10 µM. actives 0.085% (n = 200,000). AID 1385;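 active = inhibition above 40% at the single screening dose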;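 note: 0% = DMSO control wells and 100% = blanks with heterologous ssDNA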
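System: human Rad51 nucleoprotein filaments preassembled on unlabelled ssDNA. Reagent: labelled 47-mer dsDNA for strand exchange. Schedule: 30-min compound preincubation and 15-min exchange, both room temperature. Measured by: FRET fluorescence dequenching, excitation 485 nm, emission 520 nm. Read-out: Fluorescence-based percent inhibition, control- and blank-normalised. Benchmarks: plate controls and plate blanks.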
Starred values were filed as active, the others as inactive; i = inactive; u = inconclusive; x = no result shown. A selection: hits, their analogues and other compounds. The true share with any hit is near 2.6%.

SMILES | Hsp70 act | HSF1 inh | HSF1 activator | Mdm2 ligase inh | HSV replic up | Rad51 HR inh
N#C/C(=C/c1ccncc1)c1nc2ccccc2s1 | -0.4 | 1.7 | -9.5 | -9.3 | u | -16.5
O=C(Nc1ccc2oc(-c3ccccc3)nc2c1)C1CCCO1 (stereo not drawn) | 0.2 | 23.6 | 73.2* | -13.3 | i | -9.1
Cc1ccc(CN2[C@@H](c3ccccc3)COCCS2(=O)=O)cc1 | x | 1.9 | -8.3 | x | x | x
Cc1ccc(N=CC2=C(O)CC(c3cccc(Cl)c3)CC2=O)cc1 (stereo not drawn) | -0.2 | 7.9 | 22.9 | x | i | x
Cc1oc(-c2cccc(Cl)c2)nc1CS(=O)(=O)CC(=O)NC1CC1 | x | 24.5 | 57.1* | x | x | x
COc1ccc(/C=C/C(=O)Nc2cc(=O)n(C)c(=O)n2C)cc1 | -0.3 | 27.5 | 59.9* | -13.1 | i | -26.7
O=C(COc1ccc2c(-c3ccccc3)cc(=O)oc2c1)Nc1ccc(CCO)cc1 | x | 7.8 | 21.0 | x | x | x
COc1ccc(N=Nc2n(C)c3ccccc3[n+]2C)cc1 | x | -27.2 | -45.3 | -89.8 | i | x
CC1(C)NC(=O)N(CCCOc2ccccc2Br)C1=O | 0.2 | 5.5 | 52.1* | -5.3 | i | -3.8
CC(C)CCN(C(=O)CNC(=O)c1cccs1)C(C(=O)NC1CCCCC1)c1cccnc1 (stereo not drawn) | x | -70.2* | -76.2 | x | i | 14.6
CCO[C@H]1OC(C(N)=O)=C[C@@H](C2CCCCC2)[C@@H]1CCCO | -0.2 | 4.0 | 26.7 | x | i | 2.8
O=[N+]([O-])c1ccc(N=Nc2ncc[nH]2)cc1 | x | -66.3* | -65.8 | x | x | x
COc1ccc(Cc2nc3ccc(C(=O)NCCCSC)cc3o2)cc1OC | x | 5.5 | 14.4 | x | x | x
O=C(Nc1ccccc1F)C(=Cc1sc(N2CCOCC2)nc1-c1ccccc1)C(=O)Nc1ccccc1F | 0.0 | 16.0 | 63.9* | -9.6 | u | -148.0
O=C(CNC(=O)c1ccc2c(c1)OCO2)N/N=C(Br)/C=C/c1ccccc1 | -0.3 | 34.3 | 65.8* | -13.0 | i | -7.3
O=C(COC(=O)CNC(=O)c1ccccc1F)Nc1cccnc1Cl | -0.3 | -77.0* | -81.0 | -13.9 | i | -4.8
CCCc1ccc2oc(C(=O)N3CCC(O)CC3)c(C)c2c1 | x | 13.7 | 22.2 | x | x | x
Oc1c(Br)cc(Br)cc1C=Nc1ccc2c(c1)OCO2 | -0.3 | x | x | -6.8 | i | -53.8
Cc1ccc(C)c(S(=O)(=O)N2CCN(CC(=O)Nc3cc(C)on3)CC2)c1 | -0.3 | 39.9 | 71.1* | -9.2 | i | 0.1
O=C(c1nnsc1S(=O)(=O)c1ccc(Cl)cc1)N1CCOCC1 | -0.1 | -80.1* | -81.3 | -18.1 | i | 7.3
CC(=O)c1ccc(OCc2cc(C(=O)N(C)C(C)c3nccs3)no2)cc1 (stereo not drawn) | x | 46.9 | 84.5* | x | x | x
Cc1oc(=O)c(NC(=O)c2cccc(Cl)c2)cc1C(=O)c1ccccc1 | -0.1 | 74.3 | 122.8* | -18.1 | i | 4.9
Cc1c(C)n(CCCN(C)C)c2ncnc(Nc3ccccc3)c12 | x | 4.1 | 10.6 | x | x | x
O=C(NCc1ccccc1)c1ccc(S(=O)(=O)NCc2ccco2)cc1 | x | -6.1 | 27.0 | x | x | x
COc1ccc(C(=O)O/N=C(\N)c2ccc(OC)c(OC)c2)c(OC)c1 | x | 25.1 | 34.3 | x | x | x
SMILES | Hsp70 act | HSF1 inh | HSF1 activator | Mdm2 ligase inh | HSV replic up | Rad51 HR inh
CC(=O)c1ccc(NC(=O)c2ccc3nc(-c4ccco4)c(-c4ccco4)nc3c2)cc1 | -0.3 | 0.0 | 1.0 | -13.7 | u | 0.8
Cc1ccc(S(=O)(=O)NCC(=O)NCC(=O)N(C)Cc2ccc3ccccc3c2)cc1C | x | -1.5 | 0.5 | x | x | x
CCOC(=O)C(C)Sc1ncnc2c1nnn2-c1ccc(F)cc1 (stereo not drawn) | 0.5 | 30.9 | 46.8 | 13.4 | i | 2.6
Cc1nc(N2CCC(C)CC2)c2c(C)c(C(=O)Nc3ccc(C(F)(F)F)cc3)sc2n1 | 0.5 | 3.0 | 8.3 | -1.2 | i | -1.3
Cc1ccc2c(c1)N(Cc1cccc(Cl)c1)C(=O)c1cccnc1O2 | -0.3 | 8.8 | 26.3 | 14.7 | i | x
c1ccc(-c2nc3ccccc3[nH]2)cc1 | x | -60.7* | -65.8 | x | x | x
CCOC(=O)c1c(NC(=S)N2CCCCC2)sc2c1CCN(C(=O)OCC)C2 | x | 86.0 | 121.1* | -18.2 | i | -4.1
COCCNC(=O)CN(C(=O)CCC(=O)Nc1nccs1)c1ccc2c(c1)OCO2 | x | -11.0 | -13.1 | x | x | x
O=C(CN1CCN(Cc2ccc(F)cc2Cl)CC1)NCc1ccccc1 | x | 0.4 | -1.0 | x | x | x
Cc1cccnc1NC(=S)NC(=O)/C=C/c1ccccc1 | -0.3 | 31.4 | 56.1* | -9.3 | i | 4.3
Cc1ccc(C(C2=C(O)CC(C)(C)CC2=O)C2C(=O)CC(C)(C)CC2=O)s1 (stereo not drawn) | -0.4 | 4.1 | -3.0 | 4.8 | i | 3.6
CCC(C)N(C(=O)C(F)(F)F)C(C(=O)NC1CCCCC1)c1ccncc1 (stereo not drawn) | 0.1 | -51.5* | -62.7 | 1.8 | i | 8.1
CC(=O)NC1C(=O)N=C(SCc2ccccc2)NC1=O (stereo not drawn) | -0.4 | 6.1 | 22.2 | -9.3 | i | -5.6
COc1ccc(S(=O)(=O)Nc2cccc(S(=O)(=O)N3CCCCCC3)c2)cc1 | -0.5 | 4.4 | 8.7 | 0.8 | i | -6.5
Cc1ccc(N(C(=O)c2csnn2)C(C(=O)NC2CCCC2)c2ccncc2)c(C)c1 (stereo not drawn) | x | 42.8 | 61.0* | x | x | x
COc1ccc(C(=O)Nc2ccc(N3CCCC3)cc2)cc1 | -0.3 | 6.8 | 12.3 | -12.0 | i | 8.1
CCCNC(=O)c1ccc2c(c1)nc(C)n2-c1cccc(Cl)c1 | x | -0.3 | 11.8 | x | x | x
CN(C)S(=O)(=O)c1ccc(C(=O)NCCOc2ccccc2)cc1 | 0.2 | 26.7 | u | -10.5 | i | -2.0
O=C(c1ccccc1Cc1ccccc1)N1CCN(S(=O)(=O)c2ccccc2Br)CC1 | x | 3.7 | 19.1 | x | x | x
COc1ccc(CNC(=O)CCS(=O)(=O)c2cc3c(cc2Cl)NC(=O)CO3)cc1 | x | -5.4 | 8.1 | x | x | x
Cc1cc(C)c(C)c(OCc2nc(-c3cccnc3)no2)c1 | -0.4 | 4.6 | -18.6 | -13.1 | i | 2.2
COc1ccc(NC(=O)CSc2nnc3ccc(-c4ccncc4)nn23)cc1OC | -0.1 | -75.0* | -80.1 | 4.1 | i | -4.0

High-throughput results deposited in PubChem BioAssay by several laboratories.
